Active and inactive are the calls of the source. The calls are words filed in the database; no cut-off is given here.
How the values were obtained:
[1] = molecular target: T1, Geranylgeranyl pyrophosphate synthase (Homo sapiens) (UniProt O95749); test: Inhibition of GGDPS in human […] cells assessed as increase in Rap1a level at 1 to 10 uM by Western blot analysis; assay type: cell-based
T1 sequence (whole entry): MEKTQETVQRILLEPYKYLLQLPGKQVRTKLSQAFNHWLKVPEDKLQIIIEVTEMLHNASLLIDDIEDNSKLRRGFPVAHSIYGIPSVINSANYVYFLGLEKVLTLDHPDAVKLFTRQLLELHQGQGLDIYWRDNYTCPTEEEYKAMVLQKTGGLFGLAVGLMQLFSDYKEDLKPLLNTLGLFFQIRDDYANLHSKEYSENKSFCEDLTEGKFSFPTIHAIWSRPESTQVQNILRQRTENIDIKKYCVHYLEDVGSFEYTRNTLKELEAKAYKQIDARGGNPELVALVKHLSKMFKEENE
Outline: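 RPMI-8226 cells were treated for 48 h with varying compound concentrations or lovastatin (10 μM). RIPA lysates containing protease and phosphatase inhibitors were protein-equalized by BCA, then run on SDS-PAGE and transferred to PVDF. Blots were probed with an antibody detecting only unmodified (non-geranylgeranylated) Rap1a, with β-tubulin as loading control, and developed by HRP secondary and ECL.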

Homo sapiens = species on record: Homo sapiens; test: Selectivity ratio of IC50 for recombinant FDPS (unknown origin) to IC50 for recombinant GGDPS (unknown origin)
Outline: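 Ratio of FDPS IC50 to GGDPS IC50. Both enzymes were recombinant: FDPS from an academic source, GGDPS commercial. Each IC50 came from duplicate wells at multiple concentrations in three independent experiments. Positive controls were zoledronic acid for FDPS and digeranyl bisphosphate for GGDPS.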

[2] = molecular target: T1, Geranylgeranyl pyrophosphate synthase (Homo sapiens); test: Inhibition of GGDPS in human […] cells assessed as decrease in Rab GTPase geranylgeranylation by measuring accumulation of intracellular lambda light chain after 48 hrs by ELISA; assay type: cell-based
Outline: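 RPMI-8226 myeloma cells were exposed for 48 h to a range of test concentrations, with lovastatin (10 μM) as positive control. Whole-cell lysates were made in RIPA buffer with protease and phosphatase inhibitors. Intracellular lambda light chain was quantified by human lambda ELISA and normalized to BCA total protein. Data are % of control, mean + SD, n=3; unpaired two-tailed t-test, p < 0.05.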

[3] = molecular target: T2, Farnesyl pyrophosphate synthase (Homo sapiens, UniProt P14324); test: Inhibition of recombinant FDPS (unknown origin) using GPP as substrate pretreated for 10 mins followed by substrate addition measured after 30 mins in presence of [14C]-IPP by liquid scintillation counting method
T2 sequence (P14324 whole entry): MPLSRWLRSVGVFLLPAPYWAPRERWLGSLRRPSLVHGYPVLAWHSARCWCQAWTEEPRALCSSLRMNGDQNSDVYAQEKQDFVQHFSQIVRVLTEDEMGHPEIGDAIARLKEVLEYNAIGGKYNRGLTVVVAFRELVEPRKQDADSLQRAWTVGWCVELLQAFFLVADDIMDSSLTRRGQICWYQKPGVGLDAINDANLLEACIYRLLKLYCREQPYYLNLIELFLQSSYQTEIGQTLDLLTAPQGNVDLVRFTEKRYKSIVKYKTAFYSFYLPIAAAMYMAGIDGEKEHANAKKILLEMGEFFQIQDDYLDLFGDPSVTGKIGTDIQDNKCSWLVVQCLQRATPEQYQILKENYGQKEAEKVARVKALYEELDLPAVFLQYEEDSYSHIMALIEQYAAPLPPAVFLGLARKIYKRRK
Outline: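 Recombinant FDPS was a gift from an academic laboratory. Each compound was tested in duplicate at multiple concentrations across three independent experiments to obtain IC50, with zoledronic acid as positive control in every run.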

[4] = molecular target: T3, Geranylgeranyl pyrophosphate synthase (Homo sapiens, UniProt O95749); test: Inhibition of recombinant GGDPS (unknown origin) using FPP as substrate pretreated for 10 mins followed by substrate addition measured after 30 mins in presence of [14C]-IPP by liquid scintillation counting method
T3 sequence (O95749 whole entry): T1 sequence (whole entry)
Outline: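 Commercial recombinant GGDPS was used, following a previously described protocol. Each compound was run in duplicate at several concentrations across three independent experiments, and IC50 was reported with digeranyl bisphosphate as the positive control in every run.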

[5] = molecular target: T1, Geranylgeranyl pyrophosphate synthase (Homo sapiens); details: 50 to 1000 nM
[6] = molecular target: T1, Geranylgeranyl pyrophosphate synthase (Homo sapiens); details: 50 to 1000 nM; remark: listed apart in the source

MEC [1] [µM]	Ratio IC50 (Homo sapiens)	MEC [2] [µM]	IC50 [3] [µM]	IC50 [4] [µM]	inhibition [5]	inhibition [6]	SMILES
0.1	49	0.1	62.2	1.27			CC(C)=CCCC(C)=CCn1cc(CC(C)(P(=O)(O)O)P(=O)(O)O)nn1 (mixture of isomers)
					Active	Active	CC(C)=CCCC(C)=CCn1cc(CC(P(=O)(O)O)P(=O)(O)O)nn1 (mixture of isomers)
0.1	> 108	0.1	> 100	0.92			CC(C)=CCC/C(C)=C\Cn1cc(CC(C)(P(=O)(O)O)P(=O)(O)O)nn1
5	3.5	5	71.4	20.5			CC(C)=CCC/C(C)=C/Cn1cc(CC(C)(P(=O)(O)O)P(=O)(O)O)nn1
2.5	16	2.5	94.3	5.85			CCC(Cc1cn(CC=C(C)CCC=C(C)C)nn1)(P(=O)(O)O)P(=O)(O)O

SMILES	MEC [1] [µM]	Ratio IC50 (Homo sapiens)	MEC [2] [µM]	IC50 [3] [µM]	IC50 [4] [µM]	inhibition [5]	inhibition [6]
CC(C)=CCC/C(C)=C/CCn1cc(CC(C)(P(=O)(O)O)P(=O)(O)O)nn1 (mixture of isomers) [listing 1 of 2 here]				24.1	0.1		
CC(C)=CCC/C(C)=C\CCn1cc(CC(C)(P(=O)(O)O)P(=O)(O)O)nn1	0.025	693	0.025	59.6			
CC(C)=CCC/C(C)=C/CCn1cc(CC(C)(P(=O)(O)O)P(=O)(O)O)nn1 [listing 1 of 2 here]	0.02	345	0.02				
CC(C)=CCC/C(C)=C/CCn1cc(CC(C)(P(=O)(O)O)P(=O)(O)O)nn1 [listing 2 of 2 here]				43.1			
CC(C)=CCC/C(C)=C/CCn1cc(CC(C)(P(=O)(O)O)P(=O)(O)O)nn1 (mixture of isomers) [listing 2 of 2 here]	0.03	241	0.03				

— ChEMBL document CHEMBL4177743, “α-Methylation enhances the potency of isoprenoid triazole bisphosphonates as geranylgeranyl diphosphate synthase inhibitors” (Bioorg Med Chem, 2018)
